Assay outcomes (PubChem)
A selection: hits, their analogues and other compounds. The true share with any hit is near 3.2%.
MEKK2 WT-MEK5: modulators of MEK5 binding to wildtype MEKK2, primary screen, biochemical, multiplex bead flow cytometry, Alexa488-MEK5 | hit rate 1.1% among 290,000 | Alexa488-MEK5 binding to MEKK2 WT; actives lie on both sides | AID 1531, 2009 | Mitogen-activated protein kinase kinase kinase 2 (Homo sapiens), Q9Y2U5 | binding response (% of control), % at 10 µM; in the data active = binding response below about 67% or above about 130%; inconclusive = no clear call, values can overlap the other calls; inactive = in between
UBC13 polyUb: UBC13 polyubiquitin chain formation inhibitors, primary screen, biochemical, TR-FRET, uHTS; AID 485273, 2010; Ubiquitin-conjugating enzyme E2 N (Homo sapiens), P61088; inhibition, % at 20 µM; hit rate 0.47% among 330,000; in the data active = inhibition above about 45%, passing the limit was not always enough; inconclusive = no clear call, values can overlap the other calls
MEKK3 PB1 HTS: modulators of MEKK3-MEK5 PB1 binding, primary screen, biochemical, wildtype MEKK3, multiplex bead flow cytometry, Alexa488-MEK5; bead-based flow cytometry, Alexa488-MEK5 binding to MEKK3; actives lie on both sides; 0 = blocked by unlabeled MEK5, 100 = vehicle; hit rate 1.4% among 290,000; Mitogen-activated protein kinase kinase kinase 3 (Homo sapiens), Q99759; binding response (% of control), % at 10 µM;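 active = binding response more than 3 SD above or below the average of its plate-row segment, actives on both sides; inconclusive = wells at one plate position flagged as instrument error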;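 note: Alexa488 bead fluorescence after subtracting the streptavidin-only scavenger bead signal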
Pemphigus Ab inh: inhibitors of pemphigus antibody binding to DSG3, primary screen, biochemical, bead-based, flow cytometry, scFv-GFP. Desmoglein-3 (Homo sapiens), P32926. DSG3-coupled beads, scFv-anti-DSG3-GFP binding; active compounds read low. binding (percent of control), % at 10 µM. hit rate 0.48% among 310,000. AID 588358, 2011;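 active = binding more than 3 SD below its plate's average and above zero; inconclusive = below that plate limit but binding exactly zero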;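 note: hits lower antibody fragment binding to DSG3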
Target sequence (P32926 whole entry, looked up, the tested form may be a part): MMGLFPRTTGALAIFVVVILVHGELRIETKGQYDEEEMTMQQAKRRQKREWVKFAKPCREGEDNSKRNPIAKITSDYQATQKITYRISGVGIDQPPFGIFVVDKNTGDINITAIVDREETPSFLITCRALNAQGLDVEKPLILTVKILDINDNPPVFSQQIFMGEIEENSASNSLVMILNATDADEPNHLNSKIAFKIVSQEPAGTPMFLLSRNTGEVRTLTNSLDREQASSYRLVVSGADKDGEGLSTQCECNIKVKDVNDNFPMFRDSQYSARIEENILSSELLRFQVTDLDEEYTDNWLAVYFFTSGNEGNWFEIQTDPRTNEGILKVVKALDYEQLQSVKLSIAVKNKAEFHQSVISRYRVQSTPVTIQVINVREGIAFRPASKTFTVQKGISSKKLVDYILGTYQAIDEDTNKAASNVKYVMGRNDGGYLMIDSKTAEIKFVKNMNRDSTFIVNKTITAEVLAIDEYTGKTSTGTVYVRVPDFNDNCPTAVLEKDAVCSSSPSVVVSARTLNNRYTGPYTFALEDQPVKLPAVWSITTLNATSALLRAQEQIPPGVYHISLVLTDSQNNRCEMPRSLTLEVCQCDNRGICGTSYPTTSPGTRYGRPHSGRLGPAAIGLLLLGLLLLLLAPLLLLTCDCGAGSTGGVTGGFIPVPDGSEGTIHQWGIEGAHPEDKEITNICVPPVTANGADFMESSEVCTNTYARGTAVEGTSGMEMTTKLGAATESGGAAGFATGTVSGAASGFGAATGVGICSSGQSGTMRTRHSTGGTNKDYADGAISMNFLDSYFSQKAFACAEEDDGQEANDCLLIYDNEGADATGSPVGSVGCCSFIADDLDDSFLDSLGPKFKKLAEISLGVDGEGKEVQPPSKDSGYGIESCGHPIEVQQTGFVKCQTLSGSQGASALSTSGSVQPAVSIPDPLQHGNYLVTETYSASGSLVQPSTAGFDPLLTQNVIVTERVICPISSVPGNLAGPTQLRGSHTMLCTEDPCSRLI
MEKK2mut PB1 HTS: MEK5 binding signal on mutant MEKK2 PB1, primary screen, biochemical, multiplex bead flow cytometry, Alexa488-MEK5. percent response, % at 10 µM. Alexa488-MEK5 binding to MEKK2 mutant. hit rate 0.35% among 290,000; in the data active = percent response above about 24%, passing the limit was not always enough
Apaf1 inhib: inhibitors of human Apaf-1 apoptosome, primary screen, biochemical, DEVD-Rh110 fluorescence, uHTS; reconstituted apoptosome caspase-3 activity; inhibition, % at 20 µM; hit rate 0.71% among 330,000; AID 489030, 2010; active = inhibition of at least 40% at 20 µM
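System – cell-free apoptosome with Apaf-1, procaspase-3 and caspase-9 · Buffer or medium – pH 7.5 Hepes buffer with CHAPS, BSA, DTT · Also added – cytochrome c with DEVD-Rh110 · Times – 30 min compound preincubation, 50 min activation, room temperature · Technique – Rh110 fluorescence intensity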
Of the large screens only hits and unclear results are named; the others gave an inactive call; [ ] = remark or other dose.

CCCN(CC(=O)Nc1ccccc1C)C(=O)CCCNC(=O)c1ccc(Cl)cc1	none (no result: MEKK2 WT-MEK5, MEKK3 PB1 HTS, MEKK2mut PB1 HTS)
COc1ccc(Cl)cc1N(CC(=O)N1CCCCCC1)S(C)(=O)=O	none
O=C(CCN1CCN(c2ccccc2)CC1)N/N=C/c1ccc(O)c(O)c1O	Pemphigus Ab inh 80.2 (no result: UBC13 polyUb, Apaf1 inhib)
CCOC(=O)c1c(NC(=O)c2ccccc2C(=O)O)sc2c1CCCC2	Pemphigus Ab inh 68.0
N#CC1(NC(=O)COC(=O)C2CCN(S(=O)(=O)c3ccc4c(c3)OCCO4)CC2)CCCCC1	none (no result: MEKK2 WT-MEK5, UBC13 polyUb, MEKK3 PB1 HTS, MEKK2mut PB1 HTS, Apaf1 inhib)
CCn1cc(C(=O)N2CCCC(C(=O)c3cccc(C(F)(F)F)c3)C2)cn1 (stereo not drawn)	none (no result: MEKK2 WT-MEK5, UBC13 polyUb, MEKK3 PB1 HTS, MEKK2mut PB1 HTS, Apaf1 inhib)
COc1cc(/C=C2/C(=O)N(c3ccccc3)N=C2C)ccc1OS(=O)(=O)c1ccccc1	Apaf1 inhib 95.0 (no result: Pemphigus Ab inh)
CC1(OC(=O)c2cccs2)C(=O)C=C2C=C3CCCN3C=C2C1=O (stereo not drawn)	Apaf1 inhib 61.8
O=C1Nc2ccc(C(F)(F)F)cc2N2CCCC12 (stereo not drawn)	none (no result: Pemphigus Ab inh)
CC1(C)CCC23CC[C@]4(C)C(OC2=O)(C3C1)[C@H]1O[C@H]1C1[C@@]2(C)CC[C@@H](O)C(C)(C)C2CC[C@]14C (stereo partly drawn)	none (no result: UBC13 polyUb, Pemphigus Ab inh, Apaf1 inhib)
O=C(N/C=C/c1ccco1)Nc1cccc(Cl)c1	MEKK2 WT-MEK5 22.0
O=C1/C(=C/c2c[nH]c3ccccc23)CCC/C1=C\c1c[nH]c2ccccc12	MEKK2mut PB1 HTS 96.0
CCOc1cc(/C=C2\C(=O)N(c3ccc(C(N)=O)cc3)N=C2C)ccc1OC(=O)c1cccs1	Apaf1 inhib 93.5
C/C(=N/Nc1ncc(Br)cn1)c1ccc(Br)cc1	MEKK2 WT-MEK5 -2.0
Cc1ccc(OC(=O)C23CC4CC(CC(C4)C2)C3)c(C)n1	none
COc1cccc(-c2nn3c(-c4ccco4)nnc3s2)c1	none
Fc1ccc2cc(-c3ccccc3F)ncc2c1	none (no result: MEKK2 WT-MEK5, MEKK3 PB1 HTS, MEKK2mut PB1 HTS)
O=C(N/N=C/c1cn(Cc2ccccc2)c2ccccc12)c1ccncc1	none
CCN(c1ccccc1)S(=O)(=O)c1ccc(Cl)c(NC(=O)c2ccc(=O)[nH]n2)c1	Pemphigus Ab inh 21.2 (no result: MEKK2 WT-MEK5, MEKK3 PB1 HTS, MEKK2mut PB1 HTS)
O=C1OC(Nc2cc(Br)cc3cccnc23)c2ccccc21 (stereo not drawn)	Apaf1 inhib 96.8
COc1ccc(-n2nc(C(=O)NCC(=O)NC3CCCCCC3)c3ccccc3c2=O)c(OC)c1	Apaf1 inhib 47.9 (no result: Pemphigus Ab inh)
O=C(/C=C/Nc1ccc(Oc2ccccc2)cc1)c1ccco1	Pemphigus Ab inh 14.0
CCCCCn1c(=O)[nH]c2c(c1=O)CCC2	Pemphigus Ab inh -1.0
Cc1cc(-c2cccc([N+](=O)[O-])c2)nc2ccc3ccccc3c12	Pemphigus Ab inh -1.4
O=C(NCCO)Nc1ccc2nc(-c3ccco3)c(-c3ccco3)nc2c1	Apaf1 inhib 70.6 (no result: Pemphigus Ab inh)
Cc1cccc(N2CCN(C(=O)C3CCN(S(=O)(=O)c4c(C)noc4C)CC3)CC2C)c1 (stereo not drawn)	Pemphigus Ab inh 46.2
Cc1cc(C(=O)N2CCN(S(C)(=O)=O)CC2)sc1-c1ccccc1	Pemphigus Ab inh 85.9
Cc1c(N2C(=O)c3ccc4c5c(ccc(c35)C2=O)CC4)c(=O)n(-c2ccccc2)n1C	none
C/C(=N/NC(=O)c1ccc(O)cc1)c1cccc([N+](=O)[O-])c1	none
Cc1ccc(-n2sc3cc(F)ccc3c2=O)c(C)c1	Pemphigus Ab inh 62.5 (no result: MEKK2 WT-MEK5, UBC13 polyUb, MEKK3 PB1 HTS, MEKK2mut PB1 HTS, Apaf1 inhib)
O=C(c1ccccc1)N1CCN(CC(O)Cn2ccc3ccccc32)CC1 (stereo not drawn)	none
O=C(Nc1ccccc1)C(=O)Nc1ccc2c(c1)N(C(=O)C1CC1)CCC2	none (no result: MEKK2 WT-MEK5, MEKK3 PB1 HTS, MEKK2mut PB1 HTS)
COCCCNCC(O)COc1ccccc1F (stereo not drawn)	MEKK2 WT-MEK5 10.0
COc1ccc2c3c(cccc13)N(C)N=C2C	Apaf1 inhib 72.8 (no result: MEKK2 WT-MEK5, MEKK3 PB1 HTS, MEKK2mut PB1 HTS)
COc1ccc(-n2c(C)cc(/C=C3/SC(=O)N(CC(=O)N4CCOCC4)C3=O)c2C)cc1	none
